The list is not random: actives were taken first. Their share in the collection is about 6.1%.
BB579 growth dn: growth inhibitors of yeast BB579 in restrictive medium, primary screen, yeast lifespan-shortening project, S. cerevisiae; OD615, 48 h; 140,000 compounds, 0.51% hits; inhibition, % at 10 µM;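 active means inhibition above a set limit, 3 SD over the mean compound inhibition, cut at about 44% in these data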
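Assay system – yeast BB579 (DeaD) · Dosing – single compound dose of 10 µM, 0.25% DMSO final · Detection – OD615 turbidity measurement · Buffer or medium – CSMM-D restrictive synthetic medium containing dextrose (glucose) · Benchmarks – positive control amphotericin B 10 µg/mL · Incubation – 48 h exposure, 30 °C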
DAT uptake mod: changed hDAT dopamine uptake under cocaine IC80, either direction, primary screen, cocaine antagonist project, cell-based, LLC-PK1 hDAT, [14C]-dopamine uptake, MLSMR | 110,000 compounds, 1.3% hits | LLC-PK1 hDAT cells, [14C]-dopamine uptake with cocaine IC80; actives deviate in either direction | B-score at 10 µM | Sodium-dependent dopamine transporter (Homo sapiens), Q01959;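 active means Z score or B-score, a plate-position-corrected score, falls beyond the plate's 99.7% confidence bounds, in either direction; inactive means both scores lie inside the 99.7% bounds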;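 further: scored against the spread of the other compound wells on the same plate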
Target sequence (Q01959 whole entry, looked up): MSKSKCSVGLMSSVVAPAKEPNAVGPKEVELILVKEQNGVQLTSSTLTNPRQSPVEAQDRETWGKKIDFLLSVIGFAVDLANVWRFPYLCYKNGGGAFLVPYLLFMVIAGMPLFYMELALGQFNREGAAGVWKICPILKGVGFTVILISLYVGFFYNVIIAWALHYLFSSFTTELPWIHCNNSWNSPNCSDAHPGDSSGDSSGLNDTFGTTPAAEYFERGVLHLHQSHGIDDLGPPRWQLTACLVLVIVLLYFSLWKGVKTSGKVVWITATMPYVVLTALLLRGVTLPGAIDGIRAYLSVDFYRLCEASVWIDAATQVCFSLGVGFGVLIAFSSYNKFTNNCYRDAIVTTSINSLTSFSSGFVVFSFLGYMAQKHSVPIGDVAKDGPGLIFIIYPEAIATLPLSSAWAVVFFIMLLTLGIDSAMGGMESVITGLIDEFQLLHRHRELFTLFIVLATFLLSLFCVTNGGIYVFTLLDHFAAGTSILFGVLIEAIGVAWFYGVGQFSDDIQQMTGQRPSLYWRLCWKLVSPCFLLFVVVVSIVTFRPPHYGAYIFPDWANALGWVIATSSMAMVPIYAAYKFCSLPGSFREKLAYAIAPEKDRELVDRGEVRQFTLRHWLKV
Yeast lifespan up: compounds extending yeast replicative lifespan, primary screen, S. cerevisiae, OD615 | S. cerevisiae growth with nicotinamide; deaD strain in restrictive glucose medium | inhibition of the nicotinamide effect, % at 10 µM | 130,000 compounds, 0.68% hits;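 active means inhibition above a set limit, placed 3 SD over the median of all compounds, cut at about 26% in these data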;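 further: 0% = nicotinamide-treated wells and 100% = cells grown without nicotinamide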
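Assay system: engineered S. cerevisiae DeaD replicative-lifespan strain, galactose-grown log-phase cells; Buffer or medium: CSMM-D glucose medium, restrictive; Probe or stimulus: nicotinamide 1.5 mM; Compound: single dose 10 µM compound, 0.25% DMSO; Schedule: 4 h preincubation then 48 h treatment at 30 °C; Technique: OD615 measurement.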
Measles CPE: compounds protecting cells from measles virus cytopathic effect, primary screen, measles RdRp inhibitor project, single point, MLSMR library, absorbance. Measles virus-infected cells, CPE protection. protection (pct of control), % at 4 µM. 140,000 compounds, 1.5% hits; in the data active means protection mostly above about 24%, no sharp cut-off; inactive means mostly below about 26%
WT yeast gro inh: growth inhibition of WT strain, primary screen, mitochondrial fusion inhibitor project, WT and mutant strains, chemical genetic | mitochondrial fusion phenotypic screen | inhibition, % at 10 µM | 190,000 compounds, 2.1% hits | AID 1362, 2008; in the data active means inhibition above about 58%; tested in S. cerevisiae
RAM inhibit: inhibitors of the yeast RAM network, primary screen, dse1pr::URA3 reporter, 5-FOA selection; AID 868, 2007; 190,000 compounds, 1.8% hits; inhibition, % at 50 µM; S. cerevisiae dse1pr::URA3 reporter, 5-FOA growth OD615, 2 d; analog-sensitive cbk1-as2 kinase mutant strain;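 active means inhibition above a set limit, 3 SD over mean compound inhibition, cut at about 8.4% in these data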;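 further: 0% = DMSO-only wells with no growth and 100% = 10 µM 1-NA-PP1 full growth; inhibition rescues growth on 5-FOA so higher OD means more RAM inhibition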
The depositor's hits bear a star; nt = no result shown.

SMILES	BB579 growth dn	DAT uptake mod	Yeast lifespan up	Measles CPE	WT yeast gro inh	RAM inhibit
COc1ccc(C)cc1N(C(=O)c1ccc(F)cc1)c1nc2ccccc2s1	-23	nt	3	7	69*	3
Nc1c(C(=O)N2CCCCC2)sc(=S)n1-c1ccccc1	28	2.7*	-12	7	4	2
CSc1nnnn1-c1ccc(C)c(Cl)c1	-4	nt	-9	10	-3	1
Cc1ccn2c(-c3csc(NCc4ccccc4)n3)c(C)nc2c1	-8	2.9*	nt	14	21	-1
COc1ccc(/C=N/NC(C)(C)C)c(OC)c1	nt	nt	nt	nt	-8	-1
CC(C)C(=O)NCCc1nc2ccccc2n1CCCOc1ccc(Cl)cc1	-32	1.9	-21	7	70*	1
CS(=O)(=O)N1CCN(c2ccccc2NC(=O)c2ccco2)CC1	-38	0.14	-10	8	16	1
CCCNC(=O)NC(=O)CSc1nc2cc(C(=O)OC)ccc2c(=O)n1-c1ccccc1	-27	-0.28	-8	26*	-6	5
CN1C(=O)OC(C)(C)C1=O	nt	-0.25	nt	nt	nt	nt
CCCCCOc1ccc(Br)cc1CSC(=N)N	-31	nt	-2	1	65*	1
O=C(CCN1C(=O)/C(=C/c2ccc(F)cc2)SC1=S)NNC(=O)c1cccnc1	-27	nt	-2	8	9	2
CC1(C)Nc2ccccc2N(CC(=O)N2CCCCC2)C1=O	-43	1.4*	-3	0	3	2
CCc1ccccc1NC(=O)CN(C)C(=O)CSc1nn(-c2ccc(F)cc2)c(=S)s1	3	nt	-4	12	4	3
O=C1CC(c2ccc3c(c2)OCO3)c2cc3c(cc2N1)OCCO3 (stereo unspecified)	-52	-2.8*	-8	22	-12	-1
Cc1ccc(NC(=S)NCCc2ccccc2)c(C)c1	12	nt	0	17	70*	1
O=C(CSc1nnc(Cc2cc(=O)[nH]c(=O)[nH]2)n1-c1ccccc1)N1CCCc2ccccc21	-20	1.3	-3	5	-22	8.6*
CCc1ccc(C(=O)NC(C(=O)O)C(C)C)cc1 (stereo unspecified)	2	-0.32	-11	38*	7	1
CC(C)CSc1nnc2c(n1)[nH]c1ccccc12	-52	-0.83	-9	5	3	5
C=CCOc1ccc(/C=N/NC(=O)C(C)Sc2ccccn2)cc1OC (stereo unspecified)	-29	nt	-2	7	0	3
O=C1C=C(c2ccccc2)C(=O)N1Nc1ccccc1	44*	-1.3	5	1	87*	-1
CCOc1ccc(/C=N/NC(=O)c2nnn(-c3nonc3N)c2-c2ccc(OCC)cc2)cc1	-24	nt	2	5	2	9.4*
COc1cc(/C=C\C(=O)OCn2nnc3ccccc3c2=O)cc(OC)c1OC	nt	0.63	nt	nt	6	2
Cc1cc(N/N=C/c2cccc(Cl)c2)nc(NCc2ccccc2)n1	10	nt	-13	12	82*	0
O=C(NCCc1ccc(Cl)cc1)c1ncn[nH]1	-25	-0.41	-16	8	91*	-1
Cc1ccc(NC(=O)C2(c3ccccc3)CC2(Cl)Cl)cc1C (stereo unspecified)	-28	nt	-13	9	73*	4
SMILES	BB579 growth dn	DAT uptake mod	Yeast lifespan up	Measles CPE	WT yeast gro inh	RAM inhibit
COc1cc(O)c2c(c1)OC(C)(C)CC2=O	-15	2.2	-11	0	-1	1
NC(=O)CNC(=O)[C@@H]1CC2(CC(c3cccc(Br)c3)=NO2)CN1C(=O)c1ccc(Br)cc1 (stereo partly specified)	-36	2.2*	-19	5	19	1
Cc1cc(NC(=O)COC(=O)c2cccc(OCc3ccccc3)c2)no1	-19	-0.48	-12	27	18	4
CC(C)Cc1cc(C(=O)Nc2ccc(F)cc2F)no1	-34	0.073	-9	4	9	1
CCn1c(SCC(=O)Nc2ccc(OCc3ccccc3)cc2)nnc1-c1ccco1	nt	0.021	nt	nt	nt	nt
CC(C)(C)CC(=O)Nc1ccc(Nc2ccccc2)cc1	-10	-0.2	-23	7	33	0
